Measurements published in ChEMBL document CHEMBL1153183, “Pyridine containing M(1) positive allosteric modulators with reduced plasma protein binding” (Bioorg Med Chem Lett, 2010).

Legend:
[1] = molecular target: T1, Muscarinic acetylcholine receptor M1 (Homo sapiens) (UniProt P11229); experiment: Allosteric modulation of human muscarinic M1 receptor expressed in CHO cells assessed as effect on acetylcholine-induced calcium mobilization by FLIPR assay; format: functional, cell-based
T1 sequence (whole entry): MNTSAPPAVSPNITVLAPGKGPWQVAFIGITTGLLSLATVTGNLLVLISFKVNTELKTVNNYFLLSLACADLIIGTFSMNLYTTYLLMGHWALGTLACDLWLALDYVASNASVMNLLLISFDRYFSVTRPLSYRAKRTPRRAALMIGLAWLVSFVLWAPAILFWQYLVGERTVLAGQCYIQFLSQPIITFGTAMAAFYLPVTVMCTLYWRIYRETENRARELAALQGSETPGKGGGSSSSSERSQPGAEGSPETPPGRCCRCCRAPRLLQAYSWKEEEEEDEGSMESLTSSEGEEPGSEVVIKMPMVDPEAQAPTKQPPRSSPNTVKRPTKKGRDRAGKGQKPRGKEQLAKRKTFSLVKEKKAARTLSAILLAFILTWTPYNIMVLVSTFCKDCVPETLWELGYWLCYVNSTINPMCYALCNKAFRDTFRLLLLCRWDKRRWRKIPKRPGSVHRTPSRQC
Summary of the method: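 Human M1-expressing CHO cells; test compound added with an EC20 concentration of acetylcholine; calcium mobilization read on FLIPR384. Inflection point (IP) derived; percent max is the maximum potentiated EC20 response. Values are the mean of at least two experiments; interassay variability ±30% for IP unless otherwise noted.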

[2] = molecular target: T1, Muscarinic acetylcholine receptor M1 (Homo sapiens); experiment: Potentiation of human muscarinic M1 receptor expressed in CHO cells assessed as effect on acetylcholine-induced calcium mobilization by FLIPR assay at 30 uM
[3] = molecular target: T1, Muscarinic acetylcholine receptor M1 (Homo sapiens); experiment: Allosteric modulation of human muscarinic M1 receptor expressed in CHO cells assessed as effect on acetylcholine-induced calcium mobilization by FLIPR assay relative to 1-Biphenyl-4-ylmethyl-4-oxo-1,4-dihydro-quinoline-3-carboxylic acid; format: functional, cell-based
[4] = Ratio of drug level in brain to plasma Sprague-Dawley rat at 10 mg/kg, po after 2 hrs
[5] = Drug level Sprague-Dawley rat brain at 10 mg/kg, po after 2 hrs
[6] = Plasma concentration in Sprague-Dawley rat at 10 mg/kg, po after 2 hrs
[7] = Drug level Sprague-Dawley rat cerebrospinal fluid at 10 mg/kg, po after 2 hrs

Compound	IP [1] [nM]	other results
CC(=O)Nc1ccc(-c2ccc(Cn3cc(C(=O)O)c(=O)c4cccc(F)c43)nc2)cc1	78	–
CS(=O)(=O)c1cccc(-c2ccc(Cn3cc(C(=O)O)c(=O)c4cccc(F)c43)nn2)c1	1540	–
CS(=O)(=O)c1ccccc1-c1ccc(Cn2cc(C(=O)O)c(=O)c3cccc(F)c32)nc1	97	–
COc1cccc(-c2ccc(Cn3cc(C(=O)O)c(=O)c4cccc(F)c43)nc2)c1	89	–
COc1ccc(Cn2cc(C(=O)O)c(=O)c3ccccc32)cc1	660	–
Nc1cccc(-c2ccc(Cn3cc(C(=O)O)c(=O)c4cccc(F)c43)nc2)c1	21	fold change (FC) [2]: 45
O=C(O)c1cn(Cc2ccc(-c3ccccc3)cn2)c2c(F)cccc2c1=O	153	fold change (FC) [2]: 37; Emax [3]: 80%
O=C(O)c1cn(Cc2ccc(-c3ccc(F)cc3)nc2)c2c(F)cccc2c1=O	190	–
O=C(O)c1cn(Cc2ccc(-c3ccc(F)cc3)nn2)c2c(F)cccc2c1=O	466	–
O=C(O)c1cn(Cc2ccc(-c3ccccc3)nn2)c2c(F)cccc2c1=O	390	Emax [3]: 97%
Cn1cc(-c2ccc(Cn3cc(C(=O)O)c(=O)c4cccc(F)c43)nc2)cn1	160	fold change (FC) [2]: 37; Kp at 2 h [4]: 0.03; concentration at 2 h [5]: 430 nM; concentration at 2 h [6]: 33300 nM; concentration at 2 h [7]: 40 nM
O=C(O)c1cn(Cc2cnc(-c3ccccc3)cn2)c2c(F)cccc2c1=O	1300	Emax [3]: 85%
CN(C)c1ccc(-c2ccc(Cn3cc(C(=O)O)c(=O)c4cccc(F)c43)nc2)cn1	82	–
Nc1ccc(-c2ccc(Cn3cc(C(=O)O)c(=O)c4cccc(F)c43)nc2)cn1	200	–
CS(=O)(=O)c1cccc(-c2ccc(Cn3cc(C(=O)O)c(=O)c4cccc(F)c43)cn2)c1	28	Kp at 2 h [4]: 0.4; concentration at 2 h [5]: 154 nM; concentration at 2 h [6]: 382 nM
CN(C)c1cccc(-c2ccc(Cn3cc(C(=O)O)c(=O)c4cccc(F)c43)cn2)c1	130	–
CS(=O)(=O)c1ccc(-c2ccc(Cn3cc(C(=O)O)c(=O)c4cccc(F)c43)nc2)cc1	260	fold change (FC) [2]: 33
O=C(O)c1cn(Cc2ccc(-c3ccc4[nH]ccc4c3)nn2)c2c(F)cccc2c1=O	8660	–

Compound	IP [1] [nM]	other results
O=C(O)c1cn(Cc2ccc(-c3ccnc(Cl)c3)cn2)c2c(F)cccc2c1=O	169	–
O=C(O)c1cn(Cc2ccc(-c3ccc(Cl)nc3)nc2)c2c(F)cccc2c1=O	169	–
O=C(O)c1cn(Cc2ccc(-c3ccc(F)nc3)cn2)c2c(F)cccc2c1=O	100	fold change (FC) [2]: 81; Kp at 2 h [4]: 0.05; concentration at 2 h [5]: 311 nM; concentration at 2 h [6]: 12800 nM; concentration at 2 h [7]: 97 nM
O=C(O)c1cn(Cc2ccc(-c3cccnc3)nn2)c2c(F)cccc2c1=O	778	–
O=C(O)c1cn(Cc2ccc(-c3ccc4[nH]ccc4c3)cn2)c2c(F)cccc2c1=O	57	–
O=C(O)c1cn(Cc2ccc(-c3ccc(F)nc3)nc2)c2c(F)cccc2c1=O	202	–
Nc1cccc(-c2ccc(Cn3cc(C(=O)O)c(=O)c4cccc(F)c43)cn2)c1	21	–
O=C(O)c1cn(Cc2ccc(-c3ccc(F)cc3)cn2)c2c(F)cccc2c1=O	67	–
O=C(O)c1cn(Cc2ccc(-c3cncc(F)c3)cn2)c2c(F)cccc2c1=O	680	–
O=C(O)c1cn(Cc2ccc(-c3cccnc3)cn2)c2c(F)cccc2c1=O	370	Kp at 2 h [4]: 0.05; concentration at 2 h [5]: 154 nM; concentration at 2 h [6]: 2790 nM; concentration at 2 h [7]: 25 nM
CS(=O)(=O)c1cccc(-c2ccc(Cn3cc(C(=O)O)c(=O)c4cccc(F)c43)nc2)c1	97	–
O=C(O)c1cn(Cc2cnc(-c3ccccc3)nc2)c2c(F)cccc2c1=O	4000	Emax [3]: 88%
Cn1cc(-c2ccc(Cn3cc(C(=O)O)c(=O)c4c(F)ccc(F)c43)nc2)cn1	114	–
O=C(O)c1cn(Cc2ncc(-c3ccccc3)cn2)c2c(F)cccc2c1=O	2320	Emax [3]: 90%
CN(C)c1cccc(-c2ccc(Cn3cc(C(=O)O)c(=O)c4cccc(F)c43)nc2)c1	110	–
O=C(O)c1cn(Cc2ccc(-c3ccc4[nH]ccc4c3)nc2)c2c(F)cccc2c1=O	65	–
O=C(O)c1cn(Cc2ccc(-c3ccccc3)nc2)c2c(F)cccc2c1=O	604	Emax [3]: 97%
O=C(O)c1cn(Cc2ccc(-c3cccs3)cn2)c2c(F)cccc2c1=O	150	–
